Measurements taken from paper PMC5059843 (Molecular pharmaceutics, 2016).
“And” between values parts separate entries of the source, which are not always exact repeats. Equal values may be shown once. Read-outs that look alike come from different tables or passages of the source.

How the values were obtained:
[1] = tested on: rat CYP3A; assay type: biochemical
[2] = Rat pharmacokinetics of PPT alone; assay type: in vivo
[3] = target: T1, CYP3A4 (Homo sapiens, UniProt P08684); test: Spectral MIC formation in CYP3A4 baculosomes, SVD and kinetic modeling; assay type: biochemical
T1 sequence (P08684 whole entry): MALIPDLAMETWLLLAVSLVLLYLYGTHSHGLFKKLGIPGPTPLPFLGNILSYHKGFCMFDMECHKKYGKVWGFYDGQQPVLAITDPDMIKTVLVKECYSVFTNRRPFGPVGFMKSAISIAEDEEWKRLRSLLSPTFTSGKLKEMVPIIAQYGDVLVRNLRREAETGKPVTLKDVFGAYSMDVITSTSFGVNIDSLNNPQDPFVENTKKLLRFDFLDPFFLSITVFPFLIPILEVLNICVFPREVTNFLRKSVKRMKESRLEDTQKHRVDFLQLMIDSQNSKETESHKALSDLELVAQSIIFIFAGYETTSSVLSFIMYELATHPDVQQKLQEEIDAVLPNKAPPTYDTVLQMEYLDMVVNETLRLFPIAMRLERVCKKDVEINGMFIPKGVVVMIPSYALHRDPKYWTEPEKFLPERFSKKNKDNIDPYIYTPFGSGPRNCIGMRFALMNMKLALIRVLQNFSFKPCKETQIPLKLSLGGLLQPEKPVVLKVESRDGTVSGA

[4] = Rat plasma equilibrium dialysis; assay type: in vitro ADME; conditions: pH 7.4
How it was run: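 Rat plasma spiked with test compound to a final 2 μM. Dialysed in a 96-well equilibrium dialyser, plasma on one side and blank phosphate buffer (pH 7.4) on the other. Incubated 20 h at 37 °C under 5% CO2. The unbound fraction was determined from the two sides.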

[5] = target: T1, CYP3A4; test: Stopped-flow binding kinetics of ligand to purified CYP3A4; conditions: for k2: dissociation rate from KS=k2/k1
[6] = target: T1, CYP3A4; assay type: biochemical
[7] = target: T1, CYP3A4; test: In vitro TDI assay in pooled HLM; assay type: biochemical
[8] = 3A4 baculosomes, Figure 3 scheme
[9] = baculosomes, end of kinetic experiment (~30 min), 100 μM PPT

In the case of `COc1cc([C@@H]2c3cc4c(cc3[C@H](O)[C@H]3COC(=O)[C@H]23)OCO4)cc(OC)c1OC` [PPT, Podophyllotoxin], the k6/KI2 [1] is reported as 6.1e+07 ± 1.68e+07 M⁻¹ s⁻¹, the k7 [1] is reported as 0.12 ± 0.02 min⁻¹ and 0.11 ± 0.02 min⁻¹ and the “mean Cmax,unbound” value ([2]; PPT alone, 2-compartmental model) is reported as 0.17 µM. For the same compound, the Cmax ([2]; male, Sprague-Dawley, plasma) was 3.94 µM, the half-life ([2]; male, Sprague-Dawley, plasma) was 37 min and the “k3 (Fe3+:carbene formation)” value ([3]; 3A4 baculosomes, 100 μM PPT, Figure 3 scheme, footnote b: fixed value) was 1.8 min⁻¹. For the same compound, the “k4 (carbene release, enzyme regeneration)” value [3, 8] was 0.0780 ± 0.0186 min⁻¹, the “k5 (reduction to Fe2+:carbene)” value [3, 8] was 0.0804 ± 0.0228 min⁻¹ and the “k6 (P420 formation from EI)” value [3, 8] was 0.1224 ± 0.0252 min⁻¹. For the same compound, the “k7 (P420 degradation)” value [3, 8] was 0.0636 ± 0.0048 min⁻¹, the “fraction of total P450 as free P450” value [3, 9] was 15.0 ± 0.8% and the “fraction of total P450 in the inactivated form (Fe2+:carbene)” value [3, 9] was 52.0 ± 5.8%. The “enzyme regeneration through carbene release, baculosomes versus HLM” value ([3]; faster in baculosomes than in HLM) was “about 3 fold”, the fraction unbound at 20 h, 2 μM [4] was 0.044 ± 0.006 and the k2 ([5]; used for 3A4 baculosomes model) was 10600 min⁻¹. For the same compound, the k2 ([5]; used for HLM model) was 10600 min⁻¹, the “experimentally determined on-rate (k1) used in the TDI model” value ([5]; fixed in the TDI model fitting) was 270 µM/s and the k1 ([5]; from binding kinetic experiment, used for HLM model) was 1080 min⁻¹. The “k4 (carbene release, enzyme regeneration)” value ([6]; HLM, Figure 3 scheme) was 0.0195 ± 0.000 min⁻¹, the “k6 (P420 formation from EI)” value ([6]; HLM, Figure 3 scheme) was 0.0506 ± 0.0401 min⁻¹ and the “k7 (P420 degradation)” value ([6]; HLM, Figure 3 scheme) was 0 min⁻¹. For the same compound, the “k3 (Fe3+:carbene formation)” value ([6]; HLM, Figure 3 scheme, listed as carries footnote b: fixed value) was 1.134 ± 0.156 min⁻¹, the “fraction of cytochrome P450 in the Fe2+:carbene form” value ([6]; HLM, end of the experiments) was 17.2 ± 2.2% and the “fraction of cytochrome P450 in the P420 form” value ([6]; HLM, end of the experiments) was 24.0 ± 2.1%. For the same compound, the “fraction of cytochrome P450 in the free form” value ([6]; HLM, end of the experiments) was 40.7 ± 7.3%, the “net rate constant for Fe2+:carbene formation (enzyme inactivation)” value ([6]; spectral MIC formation experiments in HLM) was 0.020 min⁻¹ and the k3 ([7]; Q model) was 95.3 ± 1.7 min⁻¹. It also gave a k5 ([7]; Q model) of 3.89e+07 ± 1.63e+07 M⁻¹ s⁻¹, a k7 ([7]; Q model) of 0.23 ± 0.07 min⁻¹ and a k8 ([7]; Q model) of 0.081 ± 0.012 min⁻¹. The k10 ([7]; Q model) was 0.011 ± 0.001 min⁻¹, the α ([7]; Q model) was 0.21 ± 0.08 and the k5 ([7]; QI model) was 5.618e+07 ± 2.612e+07 M⁻¹ s⁻¹. For the same compound, the k8 ([7]; QI model) was 0.15 ± 0.04 min⁻¹, the k9 ([7]; QI model) was 0.011 ± 0.001 min⁻¹ and the k10 ([7]; QI model) was 0.017 ± 006 min⁻¹. The α ([7]; QI model) was 0.16 ± 0.07, the k3 ([7]; QI model (ESI-QI scheme, Figure 5a)) was 94.9 ± 1.6 min⁻¹ and the k7 ([7]; QI model, Fe3+:carbene formation) was 0.50 ± 0.23 min⁻¹.
